Assay results reported in ChEMBL document CHEMBL1149790, “Synthesis of some novel thiourea derivatives obtained from 5-[(4-aminophenoxy)methyl]-4-alkyl/aryl-2,4-dihydro-3H-1,2,4-triazole-3-thiones and evaluation as antiviral/anti-HIV and anti-tuberculosis agents” (Eur J Med Chem, 2008).
In brackets after ≈: the same amount, converted by molar mass.

Key:
[1] = test system: Human immunodeficiency virus 1; assay: Antiviral activity against HIV1 3B in human MT4 cells assessed as protection against virus-induced cytopathogenicity by MTT assay; type: functional, organism-based; set-up: Activity: concentration or dose not given beside the values; details: for IC50: Human immunodeficiency virus 1, 3B, MT4
Summary of the method: (§1)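 MT-4 cells at 6 × 10⁵ cells/ml infected with HIV-1 IIIB or HIV-2 ROD at 100–300 CCID50; compounds in serial five-fold dilutions, triplicate mock- and virus-infected wells. MTT viability read at 540 and 690 nm after 5 days, median OD of three wells; EC50 = 50% protection from viral cytopathic effect.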

[2] = test system: Human immunodeficiency virus 2; assay: Antiviral activity against HIV2 ROD in human MT4 cells assessed as protection against virus-induced cytopathogenicity by MTT assay; type: functional, organism-based; set-up: Activity: concentration or dose not given beside the values; details: for IC50: Human immunodeficiency virus 2, ROD, MT4; summary of the method: as §1
[3] = Cytotoxicity against human MT4 cells by MTT assay; type: cell-based
Summary of the method: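 Mock-infected MT-4 cells (6 × 10⁵ cells/ml) with serial five-fold compound dilutions in triplicate; MTT reduction read at 540 and 690 nm after 5 days, median OD of three wells; CC50 = concentration reducing OD540 of mock-infected control by 50%.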

[4] = Cytotoxicity against human HeLa cells; type: cell-based
Summary of the method: (§2)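 Uninfected cell cultures exposed to test compounds alongside antiviral assays; minimum cytotoxic concentration (MCC) = concentration causing a microscopically detectable alteration of cell morphology.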

[5] = test system: Vesicular stomatitis virus; assay: Antiviral activity against vesicular stomatitis virus in human HeLa cells assessed as inhibition of virus-induced cytopathogenicity; type: functional
Summary of the method: (§3)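 Confluent cell monolayers (E6SM, HEL, HeLa or Vero, per line) inoculated with 100 CCID50 virus; 1 h adsorption, residual virus removed, then incubated with compound at 400, 200, 100 … µg/ml. Cytopathicity scored once complete in untreated virus controls; MIC = concentration inhibiting virus-induced cytopathicity.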

Coxsackievirus B4 [6] = assay: Antiviral activity against Coxsackie virus B4 in human HeLa cells assessed as inhibition of virus-induced cytopathogenicity; type: functional; details: Enterovirus B; summary of the method: as §3
[7] = test system: Respiratory syncytial virus; assay: Antiviral activity against respiratory syncytial virus in human HeLa cells assessed as inhibition of virus-induced cytopathogenicity; type: functional; summary of the method: as §3
[8] = Cytotoxicity against human E6SM cells; type: cell-based; details: E6SM cells; summary of the method: as §2
[9] = Cytotoxicity against human HEL cells assessed as alteration of cell morphology; type: cell-based; summary of the method: as §2
Human alphaherpesvirus 1 [10] = assay: Antiviral activity against HSV1 KOS in human E6SM cells assessed as reduction of virus-induced cytopathogenicity; type: functional; details: Human alphaherpesvirus 1, KOS; summary of the method: as §3
Human alphaherpesvirus 1 [11] = assay: Antiviral activity against HSV1 KOS in human HEL cells assessed as reduction of virus-induced cytopathogenicity; type: functional; details: Human alphaherpesvirus 1, KOS; summary of the method: as §3
Human alphaherpesvirus 2 [12] = assay: Antiviral activity against HSV2 G in human E6SM cells assessed as reduction of virus-induced cytopathogenicity; type: functional; details: Human alphaherpesvirus 2, G; summary of the method: as §3
Human alphaherpesvirus 2 [13] = assay: Antiviral activity against HSV2 G in human HEL cells assessed as reduction of virus-induced cytopathogenicity; type: functional; details: Human alphaherpesvirus 2, G; summary of the method: as §3
[14] = test system: Vesicular stomatitis virus; assay: Antiviral activity against in Vesicular stomatitis virus in human E6SM cells assessed as reduction of virus-induced cytopathogenicity; type: functional; summary of the method: as §3
[15] = test system: Vesicular stomatitis virus; assay: Antiviral activity against in Vesicular stomatitis virus in human HEL cells assessed as reduction of virus-induced cytopathogenicity; type: functional; summary of the method: as §3
Human alphaherpesvirus 1 [16] = assay: Antiviral activity against thymidine kinase deficient and acyclovir resistant HSV1 KOS in human E6SM cells assessed as reduction of virus-induced cytopathogenicity; type: functional; details: Human alphaherpesvirus 1, KOS; summary of the method: as §3
Human alphaherpesvirus 1 [17] = assay: Antiviral activity against thymidine kinase deficient and acyclovir resistant HSV1 KOS in human HEL cells assessed as reduction of virus-induced cytopathogenicity; type: functional; details: Human alphaherpesvirus 1, KOS; summary of the method: as §3
Vero = assay: Cytotoxicity against african green monkey Vero cells; type: cell-based; details: chlorocebus sabaeus; summary of the method: as §2
Coxsackievirus B4 [18] = assay: Antiviral activity against Coxsackie virus B4 in african green monkey Vero cells assessed as reduction of virus-induced cytopathogenicity; type: functional; details: Enterovirus B; summary of the method: as §3
Punta Toro virus = assay: Antiviral activity against Punta Toro virus in african green monkey Vero cells assessed as reduction of virus-induced cytopathogenicity; type: functional; summary of the method: as §3
Human respirovirus 3 = assay: Antiviral activity against Parainfluenza 3 virus in african green monkey Vero cells assessed as reduction of virus-induced cytopathogenicity; type: functional; summary of the method: as §3
[19] = test system: Mammalian orthoreovirus 1; assay: Antiviral activity against Reo virus 1 in african green monkey Vero cells assessed as reduction of virus-induced cytopathogenicity; type: functional; summary of the method: as §3
Sindbis virus = assay: Antiviral activity against Sindbis virus in african green monkey Vero cells assessed as reduction of virus-induced cytopathogenicity; type: functional; summary of the method: as §3

Row | Structure (SMILES) | Activity [1] [%] | IC50 [1] [µg/mL] | Activity [2] [%] | IC50 [2] [µg/mL] | CC50 [3] [µg/mL] | MCC [4] [µg/mL] | MIC [5] [µg/mL] | MIC (Coxsackievirus B4 [6]) [µg/mL] | MIC [7] [µg/mL] | MCC [8] [µg/mL] | MCC [9] [µg/mL] | MIC (Human alphaherpesvirus 1 [10]) [µg/mL] | MIC (Human alphaherpesvirus 1 [11]) [µg/mL] | MIC (Human alphaherpesvirus 2 [12]) [µg/mL] | MIC (Human alphaherpesvirus 2 [13]) [µg/mL] | MIC [14] [µg/mL] | MIC [15] [µg/mL] | MIC (Human alphaherpesvirus 1 [16]) [µg/mL] | MIC (Human alphaherpesvirus 1 [17]) [µg/mL] | Activity (Vero) | also measured
1 | C=CCNC(=S)Nc1ccc(-c2n[nH]c(=S)n2-c2ccccc2)cc1 | 13.5 | > 55.1 | 0 | > 55.1 | 55.1 (≈ 150 µM) | ≥ 400 | > 400 | > 400 | > 400 | ≥ 80 | ≥ 80 | > 80 | > 80 | > 80 | > 80 | > 80 | > 80 | > 80 | > 80 | >= 400 ug ml-1 | MIC (Coxsackievirus B4 [18]): > 400 µg/mL; MIC (Punta Toro virus): > 400 µg/mL; MIC (Human respirovirus 3): > 400 µg/mL; MIC [19]: > 400 µg/mL; MIC (Sindbis virus): > 400 µg/mL
2 | CNC(=S)Nc1ccc(-c2n[nH]c(=S)n2C)cc1 | 1 | > 80.3 | 0 | > 80.3 | 80.3 (≈ 287 µM) | 400 | > 80 | > 80 | > 80 | 400 | 400 | 240 (≈ 859 µM) | 240 (≈ 859 µM) | 240 (≈ 859 µM) | 240 (≈ 859 µM) | > 80 | > 80 | > 80 | > 80 | 400 µg/mL | MIC (Coxsackievirus B4 [18]): > 80 µg/mL; MIC (Punta Toro virus): > 80 µg/mL; MIC (Human respirovirus 3): > 80 µg/mL; MIC [19]: > 80 µg/mL; MIC (Sindbis virus): > 80 µg/mL
3 | CNC(=S)Nc1ccc(-c2n[nH]c(=S)n2-c2ccccc2)cc1 | 23.5 | > 94.4 | 0 | > 94.4 | 94.4 (≈ 276 µM) | ≥ 400 | > 400 | > 400 | > 400 | 400 | 400 | 240 (≈ 703 µM) | 240 (≈ 703 µM) | > 80 | > 80 | > 80 | > 80 | 240 (≈ 703 µM) | 240 (≈ 703 µM) | >= 80 ug ml-1 | MIC (Coxsackievirus B4 [18]): > 80 µg/mL; MIC (Punta Toro virus): > 80 µg/mL; MIC (Human respirovirus 3): > 80 µg/mL; MIC [19]: > 80 µg/mL; MIC (Sindbis virus): > 80 µg/mL
4 | Cn1c(-c2ccc(NC(=S)Nc3ccccc3)cc2)n[nH]c1=S | 35 | > 42.8 | 10 | > 42.8 | 42.8 (≈ 125 µM) | 80 | > 16 | > 16 | > 16 | 400 | 400 | > 80 | > 80 | > 80 | > 80 | > 80 | > 80 | 48 (≈ 141 µM) | 48 (≈ 141 µM) | 400 µg/mL | MIC (Coxsackievirus B4 [18]): > 80 µg/mL; MIC (Punta Toro virus): > 80 µg/mL; MIC (Human respirovirus 3): > 80 µg/mL; MIC [19]: > 80 µg/mL; MIC (Sindbis virus): > 80 µg/mL
5 | C=CCNC(=S)Nc1ccc(-c2nnc(SCc3ccc(Cl)cc3Cl)n2C)cc1 | 0.5 | > 116 | 5 | > 116 | 116 (≈ 250 µM) | 400 | > 80 | > 80 | > 80 | 80 | 80 | > 16 | > 16 | > 16 | > 16 | > 16 | > 16 | > 16 | > 16 | 80 µg/mL | MIC (Coxsackievirus B4 [18]): > 16 µg/mL; MIC (Punta Toro virus): > 16 µg/mL; MIC (Human respirovirus 3): > 16 µg/mL; MIC [19]: > 16 µg/mL; MIC (Sindbis virus): > 16 µg/mL
6 | C=CCNC(=S)Nc1ccc(-c2n[nH]c(=S)n2CC=C)cc1 | 6.5 | > 65.4 | 0 | > 65.4 | 65.4 (≈ 197 µM) | 400 | > 80 | > 80 | > 80 | ≥ 80 | ≥ 80 | > 80 | > 80 | > 80 | > 80 | > 80 | > 80 | 240 (≈ 724 µM) | 240 (≈ 724 µM) | >= 80 ug ml-1 | MIC (Coxsackievirus B4 [18]): > 80 µg/mL; MIC (Punta Toro virus): > 80 µg/mL; MIC (Human respirovirus 3): > 80 µg/mL; MIC [19]: > 80 µg/mL; MIC (Sindbis virus): > 80 µg/mL
7 | CCCCCCNC(=S)Nc1ccc(-c2n[nH]c(=S)n2-c2ccccc2)cc1 | 16 | > 3.99 | 3 | > 3.99 | 3.99 (≈ 9.69 µM) | 400 | > 80 | > 80 | > 80 | ≥ 16 | ≥ 16 | > 16 | > 16 | > 16 | > 16 | > 16 | > 16 | > 16 | > 16 | 400 µg/mL | MIC (Coxsackievirus B4 [18]): > 80 µg/mL; MIC (Punta Toro virus): > 80 µg/mL; MIC (Human respirovirus 3): > 80 µg/mL; MIC [19]: > 80 µg/mL; MIC (Sindbis virus): > 80 µg/mL
8 | S=C(Nc1ccc(Cl)cc1)Nc1ccc(-c2n[nH]c(=S)n2-c2ccccc2)cc1 | 4.5 | > 10.3 | 31 | > 10.3 | 10.3 (≈ 23.5 µM) | 80 | > 16 | > 16 | > 16 | ≥ 16 | ≥ 16 | > 16 | > 16 | > 16 | > 16 | > 16 | > 16 | > 16 | > 16 | >= 16 ug ml-1 | MIC (Coxsackievirus B4 [18]): > 16 µg/mL; MIC (Punta Toro virus): > 16 µg/mL; MIC (Human respirovirus 3): > 16 µg/mL; MIC [19]: > 16 µg/mL; MIC (Sindbis virus): > 16 µg/mL
9 | CCNC(=S)Nc1ccc(-c2n[nH]c(=S)n2-c2ccccc2)cc1 | 5.5 | > 91.3 | 3 | > 91.3 | 91.3 (≈ 257 µM) | ≥ 80 | > 80 | > 80 | > 80 | ≥ 3.2 | ≥ 3.2 | > 3.2 | > 3.2 | > 3.2 | > 3.2 | > 3.2 | > 3.2 | > 3.2 | > 3.2 | >= 80 ug ml-1 | MIC (Coxsackievirus B4 [18]): > 80 µg/mL; MIC (Punta Toro virus): > 80 µg/mL; MIC (Human respirovirus 3): > 80 µg/mL; MIC [19]: > 80 µg/mL; MIC (Sindbis virus): > 80 µg/mL
10 | C=CCNC(=S)Nc1ccc(-c2n[nH]c(=S)n2CC)cc1 | 8.5 | > 57 | 0 | > 57 | 57 (≈ 178 µM) | 400 | > 80 | > 80 | > 80 | 400 | 400 | 240 (≈ 751 µM) | 240 (≈ 751 µM) | 240 (≈ 751 µM) | 240 (≈ 751 µM) | > 80 | > 80 | 240 (≈ 751 µM) | 240 (≈ 751 µM) | >= 80 ug ml-1 | MIC (Coxsackievirus B4 [18]): > 80 µg/mL; MIC (Punta Toro virus): 80 µg/mL (≈ 250 µM); MIC (Human respirovirus 3): > 80 µg/mL; MIC [19]: > 80 µg/mL; MIC (Sindbis virus): > 80 µg/mL
